Measurements from ChEMBL document CHEMBL1152825, “Pseudomonas aeruginosa may accumulate drug resistance mechanisms without losing its ability to cause bloodstream infections” (2007).
In brackets after ≈: the same amount, converted by molar mass.

Key:
Pseudomonas aeruginosa [1] = assay: Antibacterial activity against beta-lactams resistant Pseudomonas aeruginosa isolate expressing AmpC, MexAB-OprM pump, MexXY-OprM pump by macrodilution technique; format: functional
Outline: (§1)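 MICs by agar macrodilution on Mueller-Hinton agar with calibrated divalent cations. Isolates were graded susceptible, intermediate or resistant by CLSI breakpoints. Resistance was defined as a ≥fourfold MIC rise over reference strain PAO1. Resistance mechanisms were assigned by RT-PCR (PAO1-derived overexpressing mutants as controls) and gene complementation.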

Pseudomonas aeruginosa [2] = assay: Antibacterial activity against beta-lactams resistant Pseudomonas aeruginosa isolate expressing OXA2 by macrodilution technique; format: functional; outline: as §1
Pseudomonas aeruginosa [3] = assay: Antibacterial activity against beta-lactams resistant Pseudomonas aeruginosa isolate expressing MexAB-OprM pump by macrodilution technique; format: functional; outline: as §1
Pseudomonas aeruginosa [4] = assay: Antibacterial activity against beta-lactams resistant Pseudomonas aeruginosa isolate expressing AmpC, MexAB-OprM pump by macrodilution technique; format: functional
Outline: as §1, with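 “Bloodstream P. aeruginosa isolates from patients in six French teaching hospitals (1999–2004). MICs” for “MICs”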

Pseudomonas aeruginosa [5] = assay: Antibacterial activity against beta-lactams resistant Pseudomonas aeruginosa isolate expressing AmpC by macrodilution technique; format: functional; outline: as §1
Pseudomonas aeruginosa [6] = assay: Antibacterial activity against beta-lactams resistant Pseudomonas aeruginosa isolate expressing MexAB-OprM pump, MexXY-OprM pump by macrodilution technique; format: functional; outline: as §1
Pseudomonas aeruginosa [7] = assay: Antibacterial activity against aminoglycoside-resistant Pseudomonas aeruginosa isolate expressing AAC(6')-1, ANT(2'')-1 by macrodilution technique; format: functional
Outline: as §1, with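 “Bloodstream P. aeruginosa isolates from patients in six French teaching hospitals (1999–2004). MICs” for “MICs”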

Pseudomonas aeruginosa [8] = assay: Antibacterial activity against wild type Pseudomonas aeruginosa isolate by macrodilution technique; format: functional; outline: as §1
Pseudomonas aeruginosa [9] = assay: Antibacterial activity against aminoglycoside-resistant Pseudomonas aeruginosa isolate expressing MexXY-OprM pump, AAC(6')-1 by macrodilution technique; format: functional
Outline: as §1, with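 “Bloodstream P. aeruginosa isolates from patients in six French teaching hospitals (1999–2004). MICs” for “MICs”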

Pseudomonas aeruginosa [10] = assay: Antibacterial activity against Pseudomonas aeruginosa clinical isolates assessed as resistant rate by macrodilution technique; format: functional
Pseudomonas aeruginosa [11] = assay: Antibacterial activity against aminoglycoside-resistant Pseudomonas aeruginosa isolate expressing MexXY-OprM pump, AAC(6')-1, AAC(3')-1 by macrodilution technique; format: functional
Outline: as §1, with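 “Bloodstream P. aeruginosa isolates from patients in six French teaching hospitals (1999–2004). MICs” for “MICs”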

Pseudomonas aeruginosa [12] = assay: Antibacterial activity against aminoglycoside-resistant Pseudomonas aeruginosa isolate expressing MexXY-OprM pump, AAC(3')-1 by macrodilution technique; format: functional
Outline: as §1, with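 “Bloodstream P. aeruginosa isolates from patients in six French teaching hospitals (1999–2004). MICs” for “MICs”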

Pseudomonas aeruginosa [13] = assay: Antibacterial activity against MexXY-OprM pump-independent aminoglycoside-resistant Pseudomonas aeruginosa isolate by macrodilution technique; format: functional
Outline: as §1, with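 “Bloodstream P. aeruginosa isolates from patients in six French teaching hospitals (1999–2004). MICs” for “MICs”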

Pseudomonas aeruginosa [14] = assay: Antibacterial activity against aminoglycoside-resistant Pseudomonas aeruginosa isolate expressing MexXY-OprM pump by macrodilution technique; format: functional
Outline: as §1, with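 “Bloodstream P. aeruginosa isolates from patients in six French teaching hospitals (1999–2004). MICs” for “MICs”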

Pseudomonas aeruginosa [15] = assay: Antibacterial activity against wild type Pseudomonas aeruginosa PAO1 by macrodilution technique; format: functional
Outline: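 Wild-type reference strain PAO1. MIC by agar macrodilution on Mueller-Hinton agar with calibrated divalent cations. It served as the baseline for defining a ≥fourfold MIC increase in clinical isolates, and as the expression reference in RT-PCR.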

Pseudomonas aeruginosa [16] = assay: Antibacterial activity against Pseudomonas aeruginosa clinical isolates assessed as susceptible rate by macrodilution technique; format: functional
Pseudomonas aeruginosa [17] = assay: Antibacterial activity against Pseudomonas aeruginosa clinical isolate by macrodilution technique; format: functional
Pseudomonas aeruginosa [18] = assay: Antibacterial activity against aminoglycoside-resistant Pseudomonas aeruginosa isolate expressing MexXY-OprM pump, ANT(2'')-1 by macrodilution technique; format: functional
Outline: as §1, with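 “Bloodstream P. aeruginosa isolates from patients in six French teaching hospitals (1999–2004). MICs” for “MICs”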

Pseudomonas aeruginosa [19] = assay: Antibacterial activity against aminoglycoside-resistant Pseudomonas aeruginosa isolate expressing ANT(2'')-1 by macrodilution technique; format: functional
Outline: as §1, with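 “Bloodstream P. aeruginosa isolates from patients in six French teaching hospitals (1999–2004). MICs” for “MICs”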

Pseudomonas aeruginosa [20] = assay: Antibacterial activity against aminoglycoside-resistant Pseudomonas aeruginosa isolate expressing AAC(6')-1 by macrodilution technique; format: functional
Outline: as §1, with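 “Bloodstream P. aeruginosa isolates from patients in six French teaching hospitals (1999–2004). MICs” for “MICs”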

Pseudomonas aeruginosa [21] = assay: Antibacterial activity against aminoglycoside-resistant Pseudomonas aeruginosa isolate expressing MexXY-OprM pump, AAC(6')-1, ANT(2'')-1 by macrodilution technique; format: functional
Outline: as §1, with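 “Bloodstream P. aeruginosa isolates from patients in six French teaching hospitals (1999–2004). MICs” for “MICs”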

Pseudomonas aeruginosa [22] = assay: Antibacterial activity against beta-lactams resistant Pseudomonas aeruginosa isolate expressing MexXY-OprM pump, TEM-2 by macrodilution technique; format: functional; outline: as §1
Pseudomonas aeruginosa [23] = assay: Antibacterial activity against beta-lactams resistant Pseudomonas aeruginosa isolate expressing MexXY-OprM pump by macrodilution technique; format: functional; outline: as §1
Pseudomonas aeruginosa [24] = assay: Antibacterial activity against beta-lactams resistant Pseudomonas aeruginosa isolate expressing PSE-1 by macrodilution technique; format: functional; outline: as §1
Pseudomonas aeruginosa [25] = assay: Antibacterial activity against beta-lactams resistant Pseudomonas aeruginosa isolate expressing AmpC, PSE-1, MexXY-OprM pump by macrodilution technique; format: functional; outline: as §1
Pseudomonas aeruginosa [26] = assay: Antibacterial activity against beta-lactams resistant Pseudomonas aeruginosa isolate expressing AmpC, MexXY-OprM pump by macrodilution technique; format: functional; outline: as §1
Pseudomonas aeruginosa [27] = assay: Antibacterial activity against beta-lactams resistant Pseudomonas aeruginosa isolate expressing PSE-1, MexXY-OprM pump by macrodilution technique; format: functional; outline: as §1
Pseudomonas aeruginosa [28] = assay: Antibacterial activity against beta-lactams resistant OprD-deficient Pseudomonas aeruginosa isolate by macrodilution technique; format: functional; outline: as §1
Pseudomonas aeruginosa [29] = assay: Antibacterial activity against beta-lactams resistant Pseudomonas aeruginosa isolate expressing AmpC, MexXY-OprM pump, TEM-2 by macrodilution technique; format: functional; outline: as §1
Pseudomonas aeruginosa [30] = assay: Antibacterial activity against fluoroquinolone-resistant Pseudomonas aeruginosa isolate with GyrA mutant by macrodilution technique

Compound | MIC (Pseudomonas aeruginosa [1]) [µg/mL] | MIC (Pseudomonas aeruginosa [2]) [µg/mL] | MIC (Pseudomonas aeruginosa [3]) [µg/mL] | MIC (Pseudomonas aeruginosa [4]) [µg/mL] | MIC (Pseudomonas aeruginosa [5]) [µg/mL] | MIC (Pseudomonas aeruginosa [6]) [µg/mL] | Activity (Pseudomonas aeruginosa [10]) [%] | MIC (Pseudomonas aeruginosa [15]) [µg/mL] | Activity (Pseudomonas aeruginosa [16]) [%] | MIC50 (Pseudomonas aeruginosa [17]) [µg/mL] | MIC90 (Pseudomonas aeruginosa [17]) [µg/mL] | MIC (Pseudomonas aeruginosa [22]) [µg/mL] | also measured
CO/N=C(\C(=O)N[C@@H]1C(=O)N2C(C(=O)[O-])=C(C[N+]3(C)CCCC3)CS[C@H]12)c1csc(N)n1 | 8 (≈ 16.6 µM) | 2 (≈ 4.16 µM) | 8 (≈ 16.6 µM) | 8 (≈ 16.6 µM) | 8 (≈ 16.6 µM) | 8 (≈ 16.6 µM) |  |  |  |  |  |  | 
NCC[C@H](O)C(=O)N[C@@H]1C[C@H](N)[C@@H](O[C@H]2O[C@H](CN)[C@@H](O)[C@H](O)[C@H]2O)[C@H](O)[C@H]1O[C@H]1O[C@H](CO)[C@@H](O)[C@H](N)[C@H]1O [AMIKACIN] |  |  |  |  |  |  | 1.7 | 4 (≈ 6.83 µM) | 93.3 | 4 (≈ 6.83 µM) | 16 (≈ 27.3 µM) |  | MIC (Pseudomonas aeruginosa [7]): 16 µg/mL (≈ 27.3 µM); MIC (Pseudomonas aeruginosa [8]): 4 µg/mL (≈ 6.83 µM); MIC (Pseudomonas aeruginosa [9]): 32 µg/mL (≈ 54.6 µM); MIC (Pseudomonas aeruginosa [11]): 128 µg/mL (≈ 219 µM); MIC (Pseudomonas aeruginosa [12]): 8 µg/mL (≈ 13.7 µM); MIC (Pseudomonas aeruginosa [13]): 8 µg/mL (≈ 13.7 µM); MIC (Pseudomonas aeruginosa [14]): 8 µg/mL (≈ 13.7 µM); MIC (Pseudomonas aeruginosa [18]): 8 µg/mL (≈ 13.7 µM); MIC (Pseudomonas aeruginosa [19]): 4 µg/mL (≈ 6.83 µM); MIC (Pseudomonas aeruginosa [20]): 16 µg/mL (≈ 27.3 µM); MIC (Pseudomonas aeruginosa [21]): 16 µg/mL (≈ 27.3 µM)
C[C@H]1[C@H](NC(=O)/C(=N\OC(C)(C)C(=O)O)c2csc(N)n2)C(=O)N1S(=O)(=O)O [AZTREONAM] |  |  |  | 8 (≈ 18.4 µM) |  |  |  |  |  |  |  | 8 (≈ 18.4 µM) | 
CC(C)(O/N=C(\C(=O)N[C@@H]1C(=O)N2C(C(=O)[O-])=C(C[n+]3ccccc3)CS[C@H]12)c1csc(N)n1)C(=O)O [CEFTAZIDIME] | 16 (≈ 29.3 µM) | 2 (≈ 3.66 µM) | 4 (≈ 7.32 µM) | 4 (≈ 7.32 µM) | 16 (≈ 29.3 µM) | 2 (≈ 3.66 µM) | 3.3 | 1 (≈ 1.83 µM) | 90 | 2 (≈ 3.66 µM) | 8 (≈ 14.6 µM) | 8 (≈ 14.6 µM) | MIC (Pseudomonas aeruginosa [23]): 2 µg/mL (≈ 3.66 µM); MIC (Pseudomonas aeruginosa [24]): 2 µg/mL (≈ 3.66 µM); MIC (Pseudomonas aeruginosa [25]): 8 µg/mL (≈ 14.6 µM); MIC (Pseudomonas aeruginosa [26]): 8 µg/mL (≈ 14.6 µM); MIC (Pseudomonas aeruginosa [27]): 2 µg/mL (≈ 3.66 µM); MIC (Pseudomonas aeruginosa [28]): 2 µg/mL (≈ 3.66 µM); MIC (Pseudomonas aeruginosa [29]): 32 µg/mL (≈ 58.5 µM)
O=C(O)c1cn(C2CC2)c2cc(N3CCNCC3)c(F)cc2c1=O [CIPROFLOXACIN] |  |  |  |  |  |  |  |  |  |  |  |  | MIC (Pseudomonas aeruginosa [30]): 16 µg/mL (≈ 48.3 µM)
